This is an account of results in ChEMBL document CHEMBL1126557, “Novel antiasthmatic agents with dual activities of thromboxane A2 synthetase inhibition and bronchodilation. 2. 4-(3-Pyridyl)-1(2H)-phthalazinones” (J Med Chem, 1993).

Test [1] is filed under the species Cavia porcellus. Put plainly: In vitro bronchodilatory activity in guinea pig isolated tracheal strips. The test is classed as functional. As to conditions: Trachea.
Test [2] has as its system Thromboxane-A synthase (Oryctolagus cuniculus). As to the kind of experiment: Tested in vitro against rabbit thromboxane A2 synthetase (TXA2) at 1 uM.
Test [3] concerns Cavia porcellus. As to the kind of experiment: In vivo inhibitory effect on airway constriction induced by histamine 2-5 micro g/kg iv at 1 min after 10 mg/kg iv dose of compound. The test is classed as functional. The method, boiled down: (§1)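 Male Dunkin-Hartley guinea pigs anesthetized with pentobarbital 35 mg/kg ip, jugular vein and trachea cannulated, ventilated at 10 mL/kg, 60 strokes/min. Insufflation pressure recorded. Histamine 2–5 μg/kg iv repeated every 10 min until a reproducible control response. Compound 10 mg/kg iv 1 min before the next challenge.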

Test [4] deals with T1, Thromboxane-A synthase (Rattus norvegicus) (UniProt P49430).
T1 sequence (whole entry): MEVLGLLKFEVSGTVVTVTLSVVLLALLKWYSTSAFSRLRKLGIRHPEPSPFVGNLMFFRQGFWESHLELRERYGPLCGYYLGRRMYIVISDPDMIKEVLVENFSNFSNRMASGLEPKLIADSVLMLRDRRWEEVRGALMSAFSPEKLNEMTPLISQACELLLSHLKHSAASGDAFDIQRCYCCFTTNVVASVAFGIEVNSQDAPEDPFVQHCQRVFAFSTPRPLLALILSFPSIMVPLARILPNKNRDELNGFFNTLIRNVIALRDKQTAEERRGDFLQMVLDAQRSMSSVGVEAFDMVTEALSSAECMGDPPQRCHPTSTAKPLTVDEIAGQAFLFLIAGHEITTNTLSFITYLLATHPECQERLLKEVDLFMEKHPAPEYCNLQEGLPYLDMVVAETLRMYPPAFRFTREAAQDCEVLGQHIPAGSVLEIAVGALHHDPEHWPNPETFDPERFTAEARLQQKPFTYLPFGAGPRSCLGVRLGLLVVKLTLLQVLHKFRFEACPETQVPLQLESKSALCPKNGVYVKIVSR
As to the kind of experiment: Tested ex vivo against TXA2 production in rat serum at 1 hr after peroral dose of 30 mg/kg and anesthetized with ether. It counts as functional, organism-based. On the set-up: dose 30 mg/kg. In outline: (§2)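 Male SD rats (240–260 g), fasted 20 h, dosed orally with compound in 0.5% carboxymethylcellulose or vehicle alone. At 1 h, ether anesthesia and 2 mL cardiac blood taken and clotted at 37 °C for 90 min.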

Test [5] deals with T1, Thromboxane-A synthase (Rattus norvegicus). As to the kind of experiment: Tested ex vivo against TXA2 production in male SD rats at 1 hr after peroral dose of 30 mg/kg and anesthetized with ether. The test is classed as functional, organism-based. On the set-up: dose 30 mg/kg. The method, boiled down: as §2
Test [6] concerns Cavia porcellus. As to the kind of experiment: In vivo inhibitory effect on airway constriction induced by histamine 2-5 ug/kg iv at 1 min after 10 mg/kg iv dose of compound. The test is classed as functional. In outline: as §1
Test [7] deals with Rattus norvegicus. As to the kind of experiment: Tested ex vivo against serum TXB2 production at 1 hr after oral dose of 3 mg/kg of drug to rat. It counts as functional. In outline: as §2
Test [8] has as its system Rattus norvegicus. As to the kind of experiment: Tested ex vivo against serum TXB2 production at 1 hr after oral dose of 30 mg/kg of drug to rat. The test is classed as functional. In outline:
as §2

pIC50: −log10 of the molar value.

In turn, `CCOC(=O)CCCn1nc(-c2cccnc2)c2ccccc2c1=O` had a negative logarithm of the IC50 (pIC50) in the test listed under Cavia porcellus [1] of 5.00. In test [2], the inhibition is 95%.

As to `O=c1c2ccccc2c(-c2cccnc2)nn1CCn1ccnc1`, the inhibition in vivo at 10 mg/kg in the test with Cavia porcellus [3] came to 97%. Besides, the inhibition in test [2] was found to be 37%.

In the case of `O=c1c2ccccc2c(-c2cccnc2)nn1Cc1cccc(Cl)c1`, the pIC50 in the test listed under Cavia porcellus [1] is 5.38. For the same molecule, the inhibition in test [2] was 95%.

In the test listed under Cavia porcellus [1], `O=c1c2ccccc2c(-c2cccnc2)nn1S(=O)(=O)c1ccccc1` gave a negative-log IC50 (pIC50) of 4.83. The molecule also showed an inhibition in test [2] of 96%.

As to `CCn1nc(-c2cnccn2)c2ccccc2c1=O`, the pIC50 in the test filed under Cavia porcellus [1] is 4.96. The same molecule showed an inhibition in test [2] of 37%.

In turn, `O=C1c2ccccc2C(=O)N1CCn1nc(-c2cccnc2)c2ccccc2c1=O` had a negative-log IC50 (pIC50) in the test listed under Cavia porcellus [1] of 4.66. Also, in test [2], the inhibition amounted to 87%.

`O=c1c2ccccc2c(-c2cccnc2)nn1CCn1cnnn1`: the pIC50 in the test filed under Cavia porcellus [1] was 4.62. Moreover, the inhibition in test [4] was found to be 77%; in test [2], 43%.

In the test filed under Cavia porcellus [1], `CC(C)n1nc(-c2cncs2)c2ccccc2c1=O` had a negative logarithm of the IC50 (pIC50) of 5.47. Besides, in test [5], the inhibition stood at 71%.

`Oc1nnc(-n2ccnc2)c2ccccc12`: in the test filed under Cavia porcellus [1], the pIC50 was 5.08. This molecule also displayed an inhibition in test [4] of 87%.

Consider `O=C(O)CCCn1nc(-c2cccnc2)c2ccccc2c1=O`, for which, in the test listed under Cavia porcellus [1], the pIC50 is below 4.00. Further, the inhibition in test [2] is 73%.

As to `CC(C)Cn1nc(-c2cncs2)c2ccccc2c1=O`, in the test listed under Cavia porcellus [1], the negative logarithm of the IC50 (pIC50) was 5.62.

In turn, `O=c1c2ccccc2c(-c2cccnc2)nn1CCSc1ccccc1` gave a pIC50 in the test listed under Cavia porcellus [1] of 5.04. The inhibition in test [5] was found to be 52%.

On to `O=c1c2ccccc2c(-c2cccnc2)nn1Cc1ccccc1`, for which, in the test filed under Cavia porcellus [1], the negative-log IC50 (pIC50) is 5.61. Further, the inhibition in test [4] is 86%; in test [2], 97%.

On to `O=c1c2ccccc2c(-c2cccnc2)nn1CCO`, for which the pIC50 in the test listed under Cavia porcellus [1] is 5.34. Besides, the inhibition in test [2] came to 69%.

Molecule `O=c1c2ccccc2c(-c2cccnc2)nn1CCNS(=O)(=O)c1ccccc1` showed a pIC50 in the test filed under Cavia porcellus [1] of 4.58. Further, the inhibition in test [2] was found to be 93%.

`Oc1nnc(-c2cncs2)c2ccccc12` gave a pIC50 in the test filed under Cavia porcellus [1] of 5.92. The inhibition in test [4] was 70%; in test [2], 38%.

`COCCn1nc(-c2cccnc2)c2ccccc2c1=O` showed a pIC50 in the test listed under Cavia porcellus [1] of 5.03. The molecule also gave an inhibition in test [2] of 55%.

For the molecule `COC(=O)c1ccc(Cn2nc(-c3cccnc3)c3ccccc3c2=O)cc1`, the pIC50 in the test listed under Cavia porcellus [1] was 5.23. In addition, the inhibition in test [2] is 95%.

The molecule `C=CCn1nc(-c2cccnc2)c2ccccc2c1=O` showed a pIC50 in the test filed under Cavia porcellus [1] of 5.67. The molecule further showed an inhibition in vivo at 10 mg/kg with Cavia porcellus [3] of 100%. The inhibition in test [4] worked out at 82%; in test [2], 70%.

Regarding `Cn1nc(-c2cccnc2)c2ccccc2c1=O`, in the test listed under Cavia porcellus [1], the pIC50 is 4.94. Testing at 10 mg/kg with Cavia porcellus [6] gave an inhibition in vivo of 97%. Also, the inhibition in test [4] was 94%; in test [2], 63%.

Take `CC(C)=CCn1nc(-c2cccnc2)c2ccccc2c1=O`: the negative logarithm of the IC50 (pIC50) in the test filed under Cavia porcellus [1] is 5.86. For the same molecule, the inhibition in test [2] came to 94%.

`CCn1nc(-c2cncnc2)c2ccccc2c1=O` gave a pIC50 in the test listed under Cavia porcellus [1] of 5.02. Further, the inhibition in test [2] was 26%.

As to `O=c1c2ccccc2c(-c2cccnc2)nn1C1CCCC1`, the negative logarithm of the IC50 (pIC50) in the test filed under Cavia porcellus [1] was 5.56. Moreover, the inhibition was found to be 80% in test [4] and 97% in test [2].

With `CCCCn1nc(-c2cccnc2)c2ccccc2c1=O`, in the test filed under Cavia porcellus [1], the negative logarithm of the IC50 (pIC50) is 5.64. The inhibition in test [4] was determined as 100%; in test [2], 91%.

Consider `CCOC(=O)Cn1nc(-c2cccnc2)c2ccccc2c1=O`, for which the negative-log IC50 (pIC50) in the test listed under Cavia porcellus [1] is 4.36. For the same molecule, the inhibition in test [4] worked out at 0%; in test [2], 28%.

`CC(C)n1nc(-c2cccnc2)c2ccccc2c1=O` gave a pIC50 in the test filed under Cavia porcellus [1] of 5.51. For the same molecule, the inhibition in test [4] was found to be 82%; in test [2], 87%.

Molecule `O=c1c2ccccc2c(-c2cccnc2)nn1CCSC1=NCCS1` gave a pIC50 in the test filed under Cavia porcellus [1] of 4.98.

With `CCCCCCCCn1nc(-c2cccnc2)c2ccccc2c1=O`, the pIC50 in the test filed under Cavia porcellus [1] was 4.66. Also, the inhibition in test [2] came out at 99%.

Take `Oc1nnc(-n2cncn2)c2ccccc12`: the negative logarithm of the IC50 (pIC50) in the test filed under Cavia porcellus [1] is 4.78.

On to `CC(=O)Cn1nc(-c2cccnc2)c2ccccc2c1=O`, for which the pIC50 in the test filed under Cavia porcellus [1] is 4.39. In addition, the inhibition in test [2] turned out to be 13%.

`O=c1c2ccccc2c(-c2cccnc2)nn1CC1CCCCC1`: the negative logarithm of the IC50 (pIC50) in the test filed under Cavia porcellus [1] was 6.68. Moreover, the inhibition in test [2] is 98%.

On to `O=c1c2ccccc2c(-c2cccnc2)nn1CCSc1ncccn1`, for which, in the test filed under Cavia porcellus [1], the negative logarithm of the IC50 (pIC50) is 4.96. For the same molecule, the inhibition in test [2] amounted to 86%.

As for `CCn1nc(-n2cncn2)c2ccccc2c1=O`, in the test filed under Cavia porcellus [1], the pIC50 is 4.80. This molecule yielded an inhibition in test [2] of 0%.

`O=C(O)Cn1nc(-c2cccnc2)c2ccccc2c1=O` had a pIC50 in the test filed under Cavia porcellus [1] below 4.00. The molecule also yielded an inhibition in test [2] of 13%.

Molecule `CC(=O)OCCn1nc(-c2cccnc2)c2ccccc2c1=O` showed a negative logarithm of the IC50 (pIC50) in the test filed under Cavia porcellus [1] of 5.01. In test [2], this molecule displayed an inhibition of 32%.

`CC(C)NC(=O)CCCn1nc(-c2cccnc2)c2ccccc2c1=O`: the negative logarithm of the IC50 (pIC50) in the test filed under Cavia porcellus [1] is 4.19. This molecule also had an inhibition in test [2] of 89%.

In the case of `CCn1nc(-n2ccnc2)c2ccccc2c1=O`, the pIC50 in the test filed under Cavia porcellus [1] was 5.27. The inhibition turned out to be 72% in test [4] and 53% in test [2].

In turn, `O=C(O)/C=C/c1ccc(Cn2ccnc2)cc1` [OZAGREL] gave a pIC50 in the test filed under Cavia porcellus [1] below 3.00. The molecule further registered an inhibition in vivo at 10 mg/kg in the test on Cavia porcellus [3] of 0%. Also, 3 mg/kg produced 86% inhibition in vivo in the test on Rattus norvegicus [7]. Besides, at 30 mg/kg the inhibition in vivo in the test with Rattus norvegicus [8] was 92%. Also, in test [4], the inhibition is 92%.

As to `CCCn1nc(-c2cccnc2)c2ccccc2c1=O`, the pIC50 in the test filed under Cavia porcellus [1] is 5.50. The inhibition in test [4] came to 93%; in test [2] it was 86%.

`NCCn1nc(-c2cccnc2)c2ccccc2c1=O` showed a negative-log IC50 (pIC50) in the test filed under Cavia porcellus [1] below 4.00. The same molecule yielded an inhibition in test [2] of 29%.

As for `Oc1nnc(-c2nccs2)c2ccccc12`, the negative logarithm of the IC50 (pIC50) in the test filed under Cavia porcellus [1] is 5.34. Further, the inhibition in test [5] stood at 23%.

`CCn1nc(-c2cncs2)c2ccccc2c1=O` had a negative logarithm of the IC50 (pIC50) in the test listed under Cavia porcellus [1] of 6.25. The values for the inhibition in test [4] and in test [2] were 69% and 77%, respectively.

As for `CCn1nc(-c2nccs2)c2ccccc2c1=O`, in the test listed under Cavia porcellus [1], the pIC50 was 5.50. The results for the inhibition in test [4] and in test [2] were 5% and 4%, respectively.

Turning to `O=C(O)c1ccc(Cn2nc(-c3cccnc3)c3ccccc3c2=O)cc1`, in the test listed under Cavia porcellus [1], the pIC50 was 4.77. For the same molecule, in test [2], the inhibition was 64%.

On to `O=c1c2ccccc2c(-c2cccnc2)nn1CCCCSc1ncccn1`, for which the pIC50 in the test filed under Cavia porcellus [1] was 5.21. The same molecule came in with an inhibition in test [2] of 96%.

In turn, `Oc1nnc(-c2cccnc2)c2ccccc12` gave a negative-log IC50 (pIC50) in the test filed under Cavia porcellus [1] of 4.99. Moreover, the values for the inhibition in test [4] and in test [2] were 78% and 26%, respectively.

In the test listed under Cavia porcellus [1], `O=C(c1cccs1)n1nc(-c2cccnc2)c2ccccc2c1=O` gave a pIC50 of 4.91. This molecule showed an inhibition in test [2] of 37%.
